Assay results taken from ChEMBL document CHEMBL5705890, “Antitumor activity of an allosteric inhibitor of centromere-associated protein-E” (Proc Natl Acad Sci U S A, 2010).

How the values were obtained:
[1] = tested on: CHP-212; assay: Anticancer activity against human CHP-212 cells assessed as cell growth inhibition measured after 72 hrs by DAPI staining based analysis; format: functional
Procedure, shortened: (§1)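 Cells were seeded, and DNA content at 24 h after seeding (T0) was read by imaging of fixed, DAPI-stained cells. Cells were then exposed to a range of drug concentrations for a further 72 h (T72) and DNA content was read again. T72 values were normalized to T0, and GI50 was taken from curve fits as the concentration giving 50% growth inhibition relative to T0 and Ymax.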

[2] = tested on: HuP-T4; assay: Anticancer activity against human HuP-T4 cells assessed as cell growth inhibition measured after 72 hrs by DAPI staining based analysis; format: functional
[3] = tested on: SNB-19; assay: Anticancer activity against human SNB-19 cells assessed as cell doubling measured for 72 hrs by DAPI staining based analysis; format: functional
[4] = tested on: OV-90; assay: Anticancer activity against human OV-90 cells assessed as cell growth inhibition measured after 72 hrs by DAPI staining based analysis; format: functional
[5] = tested on: CAKI-2; assay: Anticancer activity against human CAKI-2 cells assessed as cell doubling measured for 72 hrs by DAPI staining based analysis; format: functional
[6] = tested on: DB; assay: Anticancer activity against human DB cells assessed as cell doubling measured for 72 hrs by DAPI staining based analysis; format: functional
[7] = tested on: SW837; assay: Anticancer activity against human SW837 cells assessed as cell doubling measured for 72 hrs by DAPI staining based analysis; format: functional
[8] = Anticancer activity against human NCI-H322T cells assessed as cell growth inhibition measured after 72 hrs by DAPI staining based analysis; format: functional
[9] = tested on: EKVX; assay: Anticancer activity against human EKVX cells assessed as cell doubling measured for 72 hrs by DAPI staining based analysis; format: functional
[10] = molecular target: Centromere protein E (Canis lupus familiaris, UniProt A0A8P0P634); assay: Binding affinity to wild-type dog CENP-E assessed as inhibition constant
Centromere protein E, sequence (A0A8P0P634 whole entry): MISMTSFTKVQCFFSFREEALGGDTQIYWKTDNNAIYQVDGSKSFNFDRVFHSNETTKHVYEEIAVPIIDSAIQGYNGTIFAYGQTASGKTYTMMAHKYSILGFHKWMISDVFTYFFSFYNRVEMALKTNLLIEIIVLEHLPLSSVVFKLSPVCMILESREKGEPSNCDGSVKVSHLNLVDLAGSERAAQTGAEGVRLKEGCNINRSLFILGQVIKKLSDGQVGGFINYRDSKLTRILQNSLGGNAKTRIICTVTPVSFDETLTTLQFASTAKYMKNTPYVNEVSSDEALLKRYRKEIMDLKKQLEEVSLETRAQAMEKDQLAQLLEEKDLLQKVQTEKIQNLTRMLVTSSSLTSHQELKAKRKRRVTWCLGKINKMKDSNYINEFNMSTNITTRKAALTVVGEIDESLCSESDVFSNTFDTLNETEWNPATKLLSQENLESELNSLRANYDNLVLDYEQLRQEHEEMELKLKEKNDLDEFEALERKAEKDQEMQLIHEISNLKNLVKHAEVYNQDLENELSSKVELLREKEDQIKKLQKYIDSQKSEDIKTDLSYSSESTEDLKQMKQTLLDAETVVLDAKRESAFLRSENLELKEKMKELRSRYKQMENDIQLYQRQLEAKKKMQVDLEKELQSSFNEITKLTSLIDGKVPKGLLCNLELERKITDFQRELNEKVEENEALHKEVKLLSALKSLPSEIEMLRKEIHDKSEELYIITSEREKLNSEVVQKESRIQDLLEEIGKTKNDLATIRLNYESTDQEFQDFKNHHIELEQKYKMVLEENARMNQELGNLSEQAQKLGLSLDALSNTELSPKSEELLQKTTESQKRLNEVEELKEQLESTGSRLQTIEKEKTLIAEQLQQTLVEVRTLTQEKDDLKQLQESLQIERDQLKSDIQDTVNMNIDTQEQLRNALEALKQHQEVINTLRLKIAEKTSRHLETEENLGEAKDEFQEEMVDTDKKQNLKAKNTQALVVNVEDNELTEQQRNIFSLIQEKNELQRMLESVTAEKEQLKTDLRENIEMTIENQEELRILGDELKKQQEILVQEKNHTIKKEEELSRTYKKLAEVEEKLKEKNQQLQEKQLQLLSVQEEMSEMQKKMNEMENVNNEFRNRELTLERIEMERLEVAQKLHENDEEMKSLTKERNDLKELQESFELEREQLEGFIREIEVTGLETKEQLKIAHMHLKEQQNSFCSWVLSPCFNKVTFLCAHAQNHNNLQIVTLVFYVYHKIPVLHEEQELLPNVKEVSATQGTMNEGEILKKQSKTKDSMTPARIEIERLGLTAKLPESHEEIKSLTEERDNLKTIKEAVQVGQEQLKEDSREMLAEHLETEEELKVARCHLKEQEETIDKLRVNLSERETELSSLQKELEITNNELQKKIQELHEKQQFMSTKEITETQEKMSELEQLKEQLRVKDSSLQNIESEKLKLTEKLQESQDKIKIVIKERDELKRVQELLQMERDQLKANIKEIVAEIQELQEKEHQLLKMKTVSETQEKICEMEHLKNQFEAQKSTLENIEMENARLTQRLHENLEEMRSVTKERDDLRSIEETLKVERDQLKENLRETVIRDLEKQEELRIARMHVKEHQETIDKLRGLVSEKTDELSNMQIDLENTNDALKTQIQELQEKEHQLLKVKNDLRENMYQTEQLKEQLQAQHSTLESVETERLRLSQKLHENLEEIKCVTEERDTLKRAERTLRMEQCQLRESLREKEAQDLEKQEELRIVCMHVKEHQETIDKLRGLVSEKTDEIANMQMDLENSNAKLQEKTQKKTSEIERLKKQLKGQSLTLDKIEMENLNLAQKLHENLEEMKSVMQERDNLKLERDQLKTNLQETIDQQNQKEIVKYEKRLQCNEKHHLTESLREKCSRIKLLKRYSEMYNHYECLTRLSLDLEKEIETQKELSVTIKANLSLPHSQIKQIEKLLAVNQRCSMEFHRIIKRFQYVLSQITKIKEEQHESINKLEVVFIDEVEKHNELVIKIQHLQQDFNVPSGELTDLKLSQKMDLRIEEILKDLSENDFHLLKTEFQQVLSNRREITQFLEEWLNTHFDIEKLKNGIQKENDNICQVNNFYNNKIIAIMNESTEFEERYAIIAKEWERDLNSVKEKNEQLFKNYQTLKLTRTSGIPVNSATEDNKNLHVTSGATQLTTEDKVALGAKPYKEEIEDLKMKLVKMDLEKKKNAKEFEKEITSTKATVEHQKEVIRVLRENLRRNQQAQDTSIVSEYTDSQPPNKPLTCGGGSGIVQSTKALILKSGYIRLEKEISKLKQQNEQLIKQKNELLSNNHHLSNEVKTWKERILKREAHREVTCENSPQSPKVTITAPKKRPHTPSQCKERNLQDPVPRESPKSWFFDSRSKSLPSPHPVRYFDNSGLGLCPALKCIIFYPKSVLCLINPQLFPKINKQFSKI

[11] = tested on: IGROV-1; assay: Anticancer activity against human IGROV-1 cells assessed as cell doubling measured for 72 hrs by DAPI staining based analysis; format: functional
[12] = tested on: NCI-H2122; assay: Anticancer activity against human NCI-H2122 cells assessed as cell growth inhibition measured after 72 hrs by DAPI staining based analysis; format: functional
[13] = tested on: A 172; assay: Anticancer activity against human A-172 cells assessed as cell doubling measured for 72 hrs by DAPI staining based analysis; format: functional
[14] = tested on: NCI-H460; assay: Anticancer activity against human NCI-H460 cells assessed as cell doubling measured for 72 hrs by DAPI staining based analysis; format: functional
[15] = tested on: KATO III stomach cancer cell line; assay: Anticancer activity against human KATO III stomach cancer cell line cells assessed as cell growth inhibition measured after 72 hrs by DAPI staining based analysis; format: functional
[16] = tested on: SW1990; assay: Anticancer activity against human SW1990 cells assessed as cell growth inhibition measured after 72 hrs by DAPI staining based analysis; format: functional
[17] = molecular target: Centromere-associated protein E (Homo sapiens, UniProt Q02224); assay: Binding affinity to wild-type human CENP-E assessed as inhibition constant
Centromere-associated protein E (Homo sapiens, UniProt Q02224), sequence (Q02224 whole entry, the tested form may be a part): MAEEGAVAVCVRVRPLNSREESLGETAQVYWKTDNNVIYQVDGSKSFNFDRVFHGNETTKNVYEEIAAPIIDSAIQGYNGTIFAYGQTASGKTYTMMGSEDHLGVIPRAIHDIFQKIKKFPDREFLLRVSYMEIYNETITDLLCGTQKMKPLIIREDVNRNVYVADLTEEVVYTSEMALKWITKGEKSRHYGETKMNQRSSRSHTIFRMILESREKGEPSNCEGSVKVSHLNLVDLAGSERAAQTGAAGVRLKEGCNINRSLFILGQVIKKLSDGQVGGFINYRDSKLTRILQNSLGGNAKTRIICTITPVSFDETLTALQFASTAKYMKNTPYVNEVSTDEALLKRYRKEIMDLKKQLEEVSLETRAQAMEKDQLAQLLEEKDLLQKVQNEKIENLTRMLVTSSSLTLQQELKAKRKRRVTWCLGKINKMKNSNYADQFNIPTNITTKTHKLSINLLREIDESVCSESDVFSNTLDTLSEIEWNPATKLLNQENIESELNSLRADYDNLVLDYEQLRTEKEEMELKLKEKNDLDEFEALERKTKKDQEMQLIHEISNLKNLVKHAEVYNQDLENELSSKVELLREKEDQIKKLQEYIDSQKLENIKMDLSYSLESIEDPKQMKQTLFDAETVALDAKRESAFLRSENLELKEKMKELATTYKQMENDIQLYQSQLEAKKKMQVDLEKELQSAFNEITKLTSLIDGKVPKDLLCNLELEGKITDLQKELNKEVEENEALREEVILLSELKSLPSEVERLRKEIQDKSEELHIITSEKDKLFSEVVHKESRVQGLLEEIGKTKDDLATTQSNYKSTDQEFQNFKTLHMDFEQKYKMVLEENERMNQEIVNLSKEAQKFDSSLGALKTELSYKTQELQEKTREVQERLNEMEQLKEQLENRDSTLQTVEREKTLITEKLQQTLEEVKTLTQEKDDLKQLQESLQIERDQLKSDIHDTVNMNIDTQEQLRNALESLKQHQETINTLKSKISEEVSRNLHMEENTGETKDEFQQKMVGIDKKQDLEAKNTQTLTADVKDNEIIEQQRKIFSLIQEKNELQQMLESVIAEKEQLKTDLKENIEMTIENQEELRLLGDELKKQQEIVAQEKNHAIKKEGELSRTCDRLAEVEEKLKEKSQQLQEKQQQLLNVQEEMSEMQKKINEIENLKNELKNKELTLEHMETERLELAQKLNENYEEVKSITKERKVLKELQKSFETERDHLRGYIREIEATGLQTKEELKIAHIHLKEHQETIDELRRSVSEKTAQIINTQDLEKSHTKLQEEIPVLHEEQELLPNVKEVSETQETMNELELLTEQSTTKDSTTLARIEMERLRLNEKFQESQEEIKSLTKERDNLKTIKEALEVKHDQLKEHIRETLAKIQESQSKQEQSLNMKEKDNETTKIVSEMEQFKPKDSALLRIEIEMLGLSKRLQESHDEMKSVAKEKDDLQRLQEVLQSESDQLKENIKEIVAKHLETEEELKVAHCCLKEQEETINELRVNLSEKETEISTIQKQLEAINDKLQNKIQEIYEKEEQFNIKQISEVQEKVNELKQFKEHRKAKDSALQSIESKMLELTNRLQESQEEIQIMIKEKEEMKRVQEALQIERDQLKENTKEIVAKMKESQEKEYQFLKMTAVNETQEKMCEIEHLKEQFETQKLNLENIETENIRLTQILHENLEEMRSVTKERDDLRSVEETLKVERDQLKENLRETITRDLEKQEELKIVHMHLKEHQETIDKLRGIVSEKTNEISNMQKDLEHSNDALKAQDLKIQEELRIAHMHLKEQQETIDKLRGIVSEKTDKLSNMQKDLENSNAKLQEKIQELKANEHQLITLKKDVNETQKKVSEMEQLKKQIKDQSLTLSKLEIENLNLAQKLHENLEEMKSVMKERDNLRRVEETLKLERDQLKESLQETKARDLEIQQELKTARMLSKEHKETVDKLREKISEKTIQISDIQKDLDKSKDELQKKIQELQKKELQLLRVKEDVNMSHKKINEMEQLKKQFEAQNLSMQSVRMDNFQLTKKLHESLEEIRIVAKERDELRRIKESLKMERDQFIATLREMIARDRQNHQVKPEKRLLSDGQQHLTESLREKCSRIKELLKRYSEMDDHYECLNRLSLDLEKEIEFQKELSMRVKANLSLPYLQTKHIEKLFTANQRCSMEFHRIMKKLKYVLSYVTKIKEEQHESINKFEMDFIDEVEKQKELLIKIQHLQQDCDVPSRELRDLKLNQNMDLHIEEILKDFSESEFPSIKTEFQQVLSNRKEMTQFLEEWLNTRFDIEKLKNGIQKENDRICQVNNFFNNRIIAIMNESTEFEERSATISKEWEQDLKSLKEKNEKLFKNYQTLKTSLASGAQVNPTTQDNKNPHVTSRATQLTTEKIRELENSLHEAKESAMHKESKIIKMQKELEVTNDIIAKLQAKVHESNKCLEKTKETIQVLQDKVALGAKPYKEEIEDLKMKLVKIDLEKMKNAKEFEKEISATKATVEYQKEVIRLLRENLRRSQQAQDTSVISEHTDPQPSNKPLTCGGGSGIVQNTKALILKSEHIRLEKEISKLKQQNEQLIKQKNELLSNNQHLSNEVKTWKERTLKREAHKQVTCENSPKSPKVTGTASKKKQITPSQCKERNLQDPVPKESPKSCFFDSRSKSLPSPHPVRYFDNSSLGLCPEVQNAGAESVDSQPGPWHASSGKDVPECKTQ
Procedure, shortened: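 CENP-E motor domain (residues 2–340, C-terminal 6-his, from E. coli BL21(DE3)) run in MT-stimulated ATPase with 500 μM ATP, 5 μM paclitaxel-stabilized MT, 1 nM enzyme in PEM25 buffer, pH 6.8. Apparent Ki taken from the concentration-response curves with explicit correction for enzyme concentration.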

[18] = tested on: NCI-H295R; assay: Anticancer activity against human NCI-H295R cells assessed as cell doubling measured for 72 hrs by DAPI staining based analysis; format: functional
[19] = tested on: C-33-A; assay: Anticancer activity against human C-33-A cells assessed as cell doubling measured for 72 hrs by DAPI staining based analysis; format: functional
[20] = tested on: MX1; assay: Antitumor activity against human MX1 cells in xenograft model assessed as tumor growth delay at 125 mg/kg relative to control; format: functional
[21] = tested on: MCF7; assay: Antitumor activity against human MCF7 cells in xenograft model assessed as tumor growth delay at 125 mg/kg relative to control; format: functional
[22] = tested on: NCI-H526; assay: Anticancer activity against human NCI-H526 cells assessed as cell growth inhibition measured after 72 hrs by DAPI staining based analysis; format: functional
[23] = tested on: MV4-11; assay: Anticancer activity against human MV4-11 cells assessed as cell growth inhibition measured after 72 hrs by DAPI staining based analysis; format: functional
[24] = tested on: A498; assay: Anticancer activity against human A498 cells assessed as cell growth inhibition measured after 72 hrs by DAPI staining based analysis; format: functional
Procedure, shortened: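 Cells were seeded and, after 24 h, DNA content was read as T0. Cells were then exposed to varying drug concentrations for a further 72 h (T72). Fixed cells were DAPI-stained and DNA content measured by automated imaging. T72 values were normalized to T0. GI50 is the concentration giving 50% growth inhibition between T0 and Ymax, obtained by curve fitting.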

[25] = tested on: COLO 205; assay: Antitumor activity against human COLO 205 cells in xenograft model assessed as tumor growth delay at 62.5 mg/kg relative to control; format: functional
[26] = tested on: SCC-9; assay: Anticancer activity against human SCC-9 cells assessed as cell growth inhibition measured after 72 hrs by DAPI staining based analysis; format: functional
[27] = tested on: SW948; assay: Anticancer activity against human SW948 cells assessed as cell growth inhibition measured after 72 hrs by DAPI staining based analysis; format: functional
[28] = tested on: SW480; assay: Anticancer activity against human SW480 cells assessed as cell growth inhibition measured after 72 hrs by DAPI staining based analysis; format: functional
[29] = tested on: MX1; assay: Antitumor activity against human MX1 cells in xenograft model assessed as difference between median time to endpoint time of treated versus control group at 125 mg/kg; format: functional
[30] = tested on: SK-MEL3; assay: Anticancer activity against human SK-MEL3 cells assessed as cell doubling measured for 72 hrs by DAPI staining based analysis; format: functional
[31] = tested on: Caov-3 cell line; assay: Anticancer activity against human Caov-3 cells assessed as cell doubling measured for 72 hrs by DAPI staining based analysis; format: functional
[32] = tested on: EFM-19; assay: Anticancer activity against human EFM-19 cells assessed as cell doubling measured for 72 hrs by DAPI staining based analysis; format: functional
[33] = tested on: CAL-62; assay: Anticancer activity against human CAL-62 cells assessed as cell doubling measured for 72 hrs by DAPI staining based analysis; format: functional
[34] = tested on: RKO; assay: Anticancer activity against human RKO cells assessed as cell growth inhibition measured after 72 hrs by DAPI staining based analysis; format: functional
[35] = tested on: RKO; assay: Anticancer activity against human RKO cells assessed as cell doubling measured for 72 hrs by DAPI staining based analysis; format: functional
[36] = molecular target: Centromere-associated protein E (Homo sapiens, UniProt Q02224, I182L/T183A); assay: Binding affinity to human CENP-E I182L/T183A mutant assessed as inhibition constant
Centromere-associated protein E (Homo sapiens, UniProt Q02224, I182L/T183A), sequence (Q02224 whole entry I182L/T183A): as the sequence (Q02224 whole entry, the tested form may be a part) above, with I182L, T183A counted along it

[37] = tested on: A673; assay: Anticancer activity against human A673 cells assessed as cell doubling measured for 72 hrs by DAPI staining based analysis; format: functional
[38] = tested on: BeWo; assay: Anticancer activity against human BeWo cells assessed as cell doubling measured for 72 hrs by DAPI staining based analysis; format: functional
[39] = tested on: BHT-101; assay: Anticancer activity against human BHT-101 cells assessed as cell growth inhibition measured after 72 hrs by DAPI staining based analysis; format: functional; procedure, shortened: as §1
[40] = tested on: HCT-8; assay: Anticancer activity against human HCT-8 cells assessed as cell growth inhibition measured after 72 hrs by DAPI staining based analysis; format: functional

Ki [10]: 1.6 nM | GI50 [12]: 29 nM | GI50 [15]: 79 nM | GI50 [16]: 127 nM | Ki [17]: 3.2 nM | GI50 [22]: 88 nM | GI50 [23]: 29 nM | GI50 [27]: 98 nM | GI50 [28]: 33 nM | Ki [36]: 61 nM | GI50 [40]: 35 nM
Compound: CC(C)Oc1ccc(C(=O)N[C@H](CNC(=O)CN(C)C)Cc2ccc(-c3cn4cccc([C@H](C)O)c4n3)cc2)cc1Cl [GSK-923295A]
GI50 [1]: 34 nM | GI50 [2]: 158 nM | Activity [3]: 2.56 | GI50 [4]: 61 nM | Activity [5]: 1.63 | Activity [6]: 2.76 | Activity [7]: 1.74 | GI50 [8]: 25 nM | Activity [9]: 2.69 | Activity [11]: 2.69 | Activity [13]: 1.84 | Activity [14]: 3.86 | Activity [18]: 1.52 | Activity [19]: 3.13 | Activity [20]: 26% | Activity [21]: 58% | GI50 [24]: 81 nM | Activity [25]: 122% | GI50 [26]: 24 nM | Time [29]: 6.9 days | Activity [30]: 1.11 | Activity [31]: 2.17 | Activity [32]: 1.43 | Activity [33]: 3.31 | GI50 [34]: 53 nM | Activity [35]: 4.17 | Activity [37]: 2 | Activity [38]: 2.95 | GI50 [39]: 100 nM
